Sampled rows, rich in hits. Any-hit rate of the full collection: about 1.1%.
T cell HTS – modulates CD8 T cell binding to vesicles; 2C CD8+ T cell-vesicle binding, flow cytometry; active compounds read low; response (vesicle binding), % at 7 µM; actives 0.068% (n = 330,000); AID 2052;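 active means response, share of CD8 T cells binding vesicles, and their 90th percentile fluorescence all below set limits, cut at about 80% in these data, passing the limit was not always enough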;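 further: values below 100% mean blocked vesicle binding to the CD8+ T cells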
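Test system: purified 2C TCR transgenic mouse naive CD8+ T cells. Probe or stimulus: QL9-peptide-loaded Drosophila micro-vesicles bearing Ld, ICAM-1 and B7-1. Incubation: binding step 1.5 h, 37 °C, antibody labelling 20 min, ice. Measured by: flow cytometry of vesicle-bound cells.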
CaV13 FRET inh – Primary screen for inhibitors of IQ motif and Ca2+-dependent inactivation inhibitor domain binding in CACNA1D, Förster resonance energy transfer in living cells, … | HEK cells, CFP/YFP FRET ICDI-IQ, plate reader, 10 min; percent FRET-ratio fall versus neutral wells | inhibition, % at 12.3 µM | actives 0.098% (n = 340,000) | AID 743397;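 active means mean replicate inhibition of at least 30% and at least 1% of replicates passing that level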;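 further: 0% = median of the neutral control wells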
GRK2 aptamer HTS – blocks RNA aptamer binding to human GRK2; inhibition of aptamer binding, % at 10 µM; P25098; actives 0.59% (n = 330,000); bead flow cytometry, FAM-aptamer displacement from GRK2; AID 488847;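 active means inhibition of aptamer binding above 40%, roughly 3 SD of noise, on plates passing a quality check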;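 further: median bead fluorescence of bound FAM aptamer so fluorescent compounds give negative values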
proCasp3 act – activates human procaspase-3. actives 0.11% (n = 330,000). recombinant procaspase-3 D3A, Ac-DEVD-pNA absorbance 405 nm. AID 463141. activation, % at 8.5 µM;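 active means activation above the mean of all tested compounds plus 3 SD, cut at about 21% in these data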;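 further: 0% = DMSO alone and 100% = DMSO wells spiked with extra 5 µM PC-3 D3A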
Target sequence (P42574 whole entry D9A/D28A/D175A): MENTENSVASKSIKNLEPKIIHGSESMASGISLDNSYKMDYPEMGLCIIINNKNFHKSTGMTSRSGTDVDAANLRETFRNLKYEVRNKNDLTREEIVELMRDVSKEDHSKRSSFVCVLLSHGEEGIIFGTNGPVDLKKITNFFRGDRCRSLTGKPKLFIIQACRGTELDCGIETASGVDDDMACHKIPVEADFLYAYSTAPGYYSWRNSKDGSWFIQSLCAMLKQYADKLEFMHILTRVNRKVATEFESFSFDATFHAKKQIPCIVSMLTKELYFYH
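material = Procaspase-3 D3A mutant | probe or stimulus = Ac-DEVD-pNA | compound = single dose, 8.5 µM nominal compound, 0.8% DMSO | timing = 1 h preincubation, 2 h reaction | measured by = 405 nm absorbance of p-nitroaniline, reads at 0 and 120 min | benchmarks = DMSO-only low control, 5 µM PC-3 D3A high control | repeats = singlicate, each compound tested once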
procasp7 counter – activates human procaspase-7, counter-screen for procaspase-3 activators. recombinant procaspase-7, Ac-DEVD-pNA absorbance 405 nm; D23A/D198A/D206A triple mutant, cannot self-cleave; scale: DMSO 0, 5 µM enzyme 100. P55210. activation, % at 8.5 µM. actives 0.093% (n = 330,000). AID 463210;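 active means percent activation above the screen-wide mean plus 3 SD, cut at about 25% in these data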
Target sequence (P55210 whole entry D23A/D198A/D206A): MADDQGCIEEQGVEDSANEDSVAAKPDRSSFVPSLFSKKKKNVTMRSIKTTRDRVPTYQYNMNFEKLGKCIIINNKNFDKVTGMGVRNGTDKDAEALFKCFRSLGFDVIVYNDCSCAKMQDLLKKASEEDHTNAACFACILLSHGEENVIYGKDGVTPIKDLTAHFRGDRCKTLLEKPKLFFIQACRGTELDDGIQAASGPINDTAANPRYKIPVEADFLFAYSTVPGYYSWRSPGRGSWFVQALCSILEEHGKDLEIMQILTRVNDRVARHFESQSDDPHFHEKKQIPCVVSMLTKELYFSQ
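signal = Epi-absorbance of released pNA at 405 nm, two timepoints | assay system = Uncleavable procaspase-7 mutant enzyme | reagent = Ac-DEVD-pNA substrate, 400 µM as added | times = 1 h enzyme–compound preincubation and 2 h substrate reaction, both 25 °C | benchmarks = low DMSO alone, high DMSO plus 5 µM PC-7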
aDG glyco act – alpha-DG glycosylation activation; Pro5-aDG cells, alpha-DG glycosylation AlphaScreen (IIH6); 0% Pro5, 100% B10-LARGE cell signal; activation, % at 10 µM; actives 0.22% (n = 360,000);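 active means activation of at least 8% versus controls, or a plate z-score of at least 8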;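 further: Pro5 are CHO cells carrying HIG-tagged alpha-DG that lacks glycosylation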
* hit, by the source's call; i = inactive; x = not tested or not shown; + = active, no number; ! = a repeat was not active.

SMILES | T cell HTS | CaV13 FRET inh | GRK2 aptamer HTS | proCasp3 act | procasp7 counter | aDG glyco act
Nc1ccc(N)c(C(=O)O)c1 | 71.8 | x | 88.0* | 7.5 | 0.0 | 0.0
CN1C(=O)c2cccc3c(S(=O)(=O)N(C)C)ccc1c23 | 355.6 | -6.7 | 2.0 | -3.0 | -0.6 | 0.0
CC1CCN(C(=O)COC(=O)CCCN2C(=O)c3cccc4cccc(c34)C2=O)CC1 | 0.0* | -7.7 | 0.0 | x | x | 0.0
CCOc1cc(C(=O)Nc2ncn[nH]2)cc(OCC)c1OCC | 254.4 | -6.9 | 0.0 | 1.9 | 2.4 | 0.1
O=C(/C=C/c1cccs1)NNC(=O)c1ccccc1 | 30.6* | -2.5 | 10.0 | -6.1 | -8.0 | -0.3
O=C(N/N=C/c1cccc(F)c1)c1cc(-c2ccco2)nc2ccccc12 | 394.4 | -5.7 | 43.0* | -15.6 | -26.1 | -0.2
S=c1[nH]c2ccc(Cc3ccc4[nH]c(=S)[nH]c4c3)cc2[nH]1 | 289.5 | 41.7* | 2.0 | -15.3 | -26.8 | -0.1
COCCNC(=O)c1cc2c(=O)n3cccc(C)c3nc2n(Cc2ccncc2)c1=N | 229.0 | 42.7* | 1.0 | -14.0 | -15.2 | 0.1
CC(=O)c1cc2c(ccc3ccccc32)oc1=O | 208.4 | + | 1.0 | x | x | -0.1
Nc1ccc2nn(-c3ccccc3)nc2c1 | x | -10.7 | x | x | x | 5.9*
N#CC1=C(N)OC2=C(C(=O)CCC2)C1c1cc2c(cc1Br)OCO2 (stereo not drawn) | 214.3 | 60.0* | 1.0 | -3.1 | 12.4 | 0.1
COC(=O)c1c(NC(=O)COC(=O)c2ccc(Cl)nc2)sc(C)c1C | 48.6* | -6.5 | 1.0 | 5.8 | -3.7 | 0.1
COC(=O)C1=CN(Cc2ccccc2)C=C(C(=O)OC)C1c1ccc(O)c(OC)c1 | 249.5 | -3.0 | 2.0 | -4.5 | -1.7 | 0.0
Cc1cccc(-c2nnc(C(C)Nc3cccc(C(=O)NC4CC4)c3)o2)c1 (stereo not drawn) | x | -5.2 | x | x | x | 0.3
O=c1oc2c(O)c(O)cc3c(=O)oc4c(O)c(O)cc1c4c23 | 498.9 | x | 84.0* | -0.6 | -1.9 | -0.1
Cc1ccc(OCC(=O)NNc2c3ccccc3nc3ccccc23)cc1 | 227.1 | 47.8* | 2.0 | -7.2 | -6.0 | 1.5
CC(C)(C)C1=CC(CC(N)=O)(C(C)(C)C)OC1=O (stereo not drawn) | x | -11.5 | x | x | x | x
CCOc1cc(CNCCc2ccc(S(N)(=O)=O)cc2)ccc1OCc1ccccc1 | i | -7.9 | 0.0 | 3.1 | 0.8 | 5.7*
COc1ccc2occ(C(=O)c3coc4ccc(O)c(CN(C)C)c34)c2c1 | 274.4 | -8.4 | 0.0 | -6.5 | 0.7 | 9.1*
CCNc1nc2nc3ccc(C)cn3c(=O)c2cc1C(=O)NCC1CCCO1 (stereo not drawn) | 152.9 | + | 3.0 | -9.5 | -9.8 | 0.4
CCCCCC(=O)NCC(C)NC(=O)CCCCC (stereo not drawn) | 0.0* | -1.1 | 0.0 | 6.3 | -1.6 | 0.1
CC(=O)N1CCC(=NNC(=O)c2cccs2)CC1 | 0.0* | -7.4 | 1.0 | -1.9 | -14.4 | 0.0
Cc1ccc(S(=O)(=O)Nc2ccc(Nc3ccccc3)cc2)cc1 | 166.7 | 68.5* | 0.0 | -6.7 | -2.1 | -0.1
CC1CCN(S(=O)(=O)N2CCC(C(=O)NC3CCCC3)CC2)CC1 | 709.5 | 76.2* | 0.0 | 2.2 | 5.3 | 0.1
COc1cccc(C2C(C(=O)Nc3nc4ccccc4s3)=C(C)NC3=C2C(=O)CC(C)(C)C3)c1OC (stereo not drawn) | 360.4 | -2.2 | 1.0 | 45.1* | 22.7 | 0.4
SMILES | T cell HTS | CaV13 FRET inh | GRK2 aptamer HTS | proCasp3 act | procasp7 counter | aDG glyco act
O=C(Nc1nc2c(F)c(F)c(F)cc2s1)c1ccco1 | 928.0 | -3.6 | 0.0 | 0.9 | 6.7 | -0.1
O=C1CC(O)C(Cc2ccccc2)N1 (stereo not drawn) | x | -9.1 | x | x | x | x
O=C(NCC1CCN(C(=O)C(=O)c2cccs2)CC1)c1ccc2c(c1)CCO2 | x | -9.2 | x | x | x | x
O=C(O)c1cccc(Nc2nc(-c3cc4ccccc4oc3=O)cs2)c1 | 149.3 | 76.9* | 1.0 | x | x | 0.1
COc1cc(-c2c(-c3ccsc3)sc3ccccc23)cc(OC)c1OC | 240.6 | -5.2 | 0.0 | 3.1 | 11.1 | -0.1
CCN=C1NC(c2cccc(F)c2)C(C(=O)OC)=C(C)N1Cc1ccccc1C(F)(F)F (stereo not drawn) | x | -10.6 | x | x | x | x
C=CC(C)(C)c1c(O)c(CC=C(C)C)c(O)c2c(=O)c3ccc(O)c(O)c3oc12 | 32.0* | x | 2.0 | -0.1 | -6.3 | 0.0
Nn1c(SCC(=O)N2CCCC2)nnc1-c1cccs1 | x | 32.9* | x | x | x | -0.2
Cc1cc(OCC(=O)NCC(c2ccc(F)cc2)N2CCOCC2)ccc1Cl (stereo not drawn) | 351.0 | -2.1 | 0.0 | -3.2 | -12.9 | 0.0
CCCCCCOC(=O)CC1CC(C(C)=O)C1(C)C (stereo not drawn) | x | -5.8 | x | x | x | -0.1
O=C(OCC(=O)N1CCN(C(=O)c2ccco2)CC1)c1ccc(Cl)cc1 | i | -4.3 | 0.0 | 4.5 | -1.3 | 0.0
CC(C)(C)c1cc[n+](C2=C([O-])c3ccccc3C(=O)/C2=N\S(=O)(=O)c2cccs2)cc1 | 267.6 | -26.5 | 1.0 | 3.2 | 0.1 | 3.9*
COc1ccc(C(O)c2coc3ccc(O)c(CN(C)C)c23)cc1 (stereo not drawn) | 6.9* | -4.8 | 0.0 | -5.2 | -5.4 | 0.2
CCc1nc2ccc(C(=O)NCCc3c[nH]c4ccccc34)cn2c1N(C=O)CCC(C)C | x | 38.2* | x | x | x | 0.0
O=C(O)C1Nc2c(O)cccc2C2C=CCC12 (stereo not drawn) | 257.4 | -4.3 | 3.0 | 1.3 | 6.7 | -0.2
CCOC(=O)c1c(C)n(C)c2ccc(OCC(O)CN3CCCCCC3)cc12 (stereo not drawn) | 420.3 | -5.3 | 0.0 | 5.2 | -0.2 | -0.1
COC(=O)C1=C(C)N(Cc2cccc(C(F)(F)F)c2)C(=NCc2ccc3c(c2)OCO3)NC1c1cccc(Cl)c1 (stereo not drawn) | x | -9.2 | x | x | x | x
Nc1ccc2[nH]c(=S)[nH]c2c1 | x | -10.1 | x | x | x | -0.1

Compound activity as filed in PubChem BioAssay.
